Calls of active or inactive are those of the source. The rule behind the calls is not given here.
Assays:
RAW264.7 = assay: Antiinflammatory activity in mouse RAW264.7 cells assessed as decrease in LPS-induced NO production after 18 hrs by DAN assay; type: functional, cell-based
Outline: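 RAW 264.7 cells at 2×10^5 cells/mL, 24 h, medium refreshed, then LPS 100 ng/mL with or without graded compound for 18 h; nitrite in medium reacted with 2,3-diaminonaphthalene (0.05 mg/mL in 0.62 M HCl), 15 min in dark, as NO readout. n = 3, mean ± SD.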

[1] = target: Proto-oncogene tyrosine-protein kinase Src (Homo sapiens) (UniProt P12931); assay: Inhibition of wild-type human partial length SRC (L240 to L536 residues) expressed in bacterial expression system assessed as residual activity at 10 uM by Kinomescan method relative to control
Chain of Proto-oncogene tyrosine-protein kinase Src (Homo sapiens) (P12931 2-536 limits assumed): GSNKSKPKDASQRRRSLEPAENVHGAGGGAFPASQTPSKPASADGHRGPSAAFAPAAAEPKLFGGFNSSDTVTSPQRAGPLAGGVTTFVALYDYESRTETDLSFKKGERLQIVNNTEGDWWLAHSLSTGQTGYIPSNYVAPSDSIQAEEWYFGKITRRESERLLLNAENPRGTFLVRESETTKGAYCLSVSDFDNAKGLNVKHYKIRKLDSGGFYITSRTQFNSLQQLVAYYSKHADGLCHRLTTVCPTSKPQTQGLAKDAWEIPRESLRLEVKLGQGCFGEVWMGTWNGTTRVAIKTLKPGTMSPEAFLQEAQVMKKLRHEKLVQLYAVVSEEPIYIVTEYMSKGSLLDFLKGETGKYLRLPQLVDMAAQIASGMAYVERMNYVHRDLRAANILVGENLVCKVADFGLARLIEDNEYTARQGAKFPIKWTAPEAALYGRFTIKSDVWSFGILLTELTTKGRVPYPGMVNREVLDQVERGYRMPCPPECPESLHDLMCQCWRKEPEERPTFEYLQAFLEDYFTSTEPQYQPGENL

O=C(NNC(=O)c1csc(-c2ccc(Cl)cc2Cl)n1)c1ccccn1
Activity (RAW264.7): Active
Activity [1]: 75%
